ChEMBL document CHEMBL1135534, “Synthesis, cytotoxicity, and antiplasmodial and antitrypanosomal activity of new neocryptolepine derivatives” (J Med Chem, 2002)
Active and inactive are the calls of the source. The calls are words filed in the database; no cut-off is given here.

How the values were obtained:
Trypanosoma brucei = assay: Antitrypanosomal activity against Trypanosoma brucei.; type: functional, organism-based
Summary of the method: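 Bloodstream-form trypomastigotes grown in HMI-9 medium; 10 000 parasites per well exposed to a range of compound concentrations for 4 days. Multiplication read colorimetrically at 490 nm after MTT addition. Test compounds as hydrochloride salts; IC50 determined in triplicate (mean ± SD).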

Plasmodium falciparum [1] = assay: Antiplasmodial activity against chloroquine-sensitive Plasmodium falciparum Ghana; type: functional, organism-based
Summary of the method: (§1)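 Asexual P. falciparum cultures at 1% parasitaemia and 2% haematocrit (W2 for line 1, Ghana for line 2) exposed to 2-fold serial dilutions of the HCl salt for 48 h at 37 °C under 93% N2/4% CO2/3% O2. Plates frozen at -20 °C to lyse cells. Parasite LDH read-out: APAD reduction coupled to NBT formazan at 650 nm. IC50 in triplicate, mean ± SD.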

Plasmodium falciparum [2] = assay: Antiplasmodial activity against chloroquine-resistant Plasmodium falciparum W2; type: functional, organism-based; summary of the method: as §1
Nucleic Acid [3] = assay: (§2) Inhibition of DNA interaction using DNA Methyl Green Assay.; type: nucleic-acid assay
Summary of the method: (§3)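 DNA–methyl green complex stirred 24 h at 37 °C in 0.05 M Tris-HCl pH 7.5 with 7.5 mM MgSO4. Compound dried in wells under vacuum, then complex solution added. Absorbance at 620 nm compared between start and 24 h. IC50 taken as the concentration giving 50% absorbance decrease (50% dye displacement).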

MRC5 = assay: Cytotoxicity against human diploid embryonic lung cell line MRC-5 using MTT assay; type: functional, cell-based
Summary of the method: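 Cells seeded at 5000 per well and washed after 24 h. 2-fold drug dilutions added in RPMI + 5% FCS, final DMSO below 0.5%. Incubated 7 days at 37 °C, 5% CO2/95% air. MTT read-out at 540 nm as percent reduction versus untreated controls. IC50 in triplicate (mean ± SD).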

Trypanosoma cruzi = assay: Antitrypanosomal activity against Trypanosoma cruzi; type: functional, organism-based
Summary of the method: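 Primary mouse peritoneal macrophages seeded at 30 000 per well; after 24 h, about 10 000 trypomastigotes added per well with 2-fold drug dilutions. Incubated 4 days at 37 °C in 5% CO2/95% air. Cells MeOH-fixed and Giemsa-stained. Percent reduction of total parasite load (free trypomastigotes plus intracellular amastigotes) versus untreated cultures scored microscopically. IC50 in triplicate (mean ± SD).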

[4] = biological target: T1, Histidine-rich protein PFHRP-II (Plasmodium falciparum) (UniProt P05227); assay: Inhibition of beta-hematin formation; no inhibition; type: functional
T1 sequence (whole entry): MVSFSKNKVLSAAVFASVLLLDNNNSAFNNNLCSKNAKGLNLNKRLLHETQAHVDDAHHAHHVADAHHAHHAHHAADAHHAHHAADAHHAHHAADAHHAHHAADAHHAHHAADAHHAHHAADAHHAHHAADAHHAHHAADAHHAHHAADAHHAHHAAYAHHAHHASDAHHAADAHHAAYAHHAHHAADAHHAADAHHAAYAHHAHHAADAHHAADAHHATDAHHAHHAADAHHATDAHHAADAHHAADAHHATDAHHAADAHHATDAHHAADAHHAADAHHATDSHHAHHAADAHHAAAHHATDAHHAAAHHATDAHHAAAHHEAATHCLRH
Summary of the method: (§4)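 Hematin solutions received compound at 3 equiv relative to hemin before acidification. Incubated 40 min at 60 °C, then cooled and filtered; precipitate washed with water and dried. β-Hematin detected by FT-IR bands at 1660 and 1207 cm-1. Hemin without compound served as the formation control. Result is a qualitative yes/no call.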

[5] = Inhibition of beta-hematin formation; active
[6] = biological target: T1, Histidine-rich protein PFHRP-II (Plasmodium falciparum); assay: Inhibition of beta-hematin formation; active; type: functional; summary of the method: as §4
Nucleic Acid [7] = assay: as §2; type: functional; summary of the method: as §3
Nucleic Acid [8] = assay: as §2; type: nucleic-acid assay; details: concentration not given here; summary of the method: as §3

Row | inhibition [6] | inhibition (Nucleic Acid [8]) | Compound | IC50 (Trypanosoma brucei) | IC50 (Plasmodium falciparum [1]) | IC50 (Plasmodium falciparum [2]) | IC50 (Nucleic Acid [3]) | IC50 (MRC5) | IC50 (Trypanosoma cruzi) | inhibition [4] | inhibition [5] | IC50 (Nucleic Acid [7])
1 |  |  | Cn1c2nc3ccccc3c-2cc2c(Br)cccc21 | 16.7 µM | > 32 µM | > 32 µM | > 600 µM | 16 µM | 15.7 µM | inactive |  | 
2 |  |  | Cn1c2nc3ccccc3c-2cc2ccccc21 [NEOCRYPTOLEPINE] | 4 µM | 27.3 µM | 14 µM | 92.8 µM | 11 µM | 4 µM |  | Active | 
3 | Active |  | Cn1c2nc3ccccc3c-2cc2ccc(Br)cc21 | 27.3 µM |  |  | > 600 µM | 18.5 µM | > 32 µM |  |  | 
4 |  |  | Clc1ccc2[nH]c3nc4ccccc4c-3cc2c1 | > 32 µM | > 32 µM | > 32 µM | > 1000 µM | > 32 µM | > 32 µM |  | Active | 
5 |  |  | C[n+]1c2ccccc2cc2[n-]c3ccccc3c21 [CRYPTOLEPINE] | 3 µM | 2.3 µM | 2 µM | 65.7 µM | 1.5 µM |  |  | Active | 
6 | Active |  | Cn1c2nc3ccccc3c-2cc2ccc(C(F)(F)F)cc21 | 16.7 µM |  |  | > 500 µM | 18 µM | > 32 µM |  |  | 
7 |  |  | COc1ccc2c(c1)cc1c3ccccc3nc-1n2C | 0.3 µM | 4.3 µM | 4.7 µM | 77.9 µM | 4 µM | 1.7 µM | No inhibition |  | 
8 |  |  | Cn1c2nc3ccccc3c-2cc2cc(I)ccc21 | 1 µM | 17.7 µM | 6.3 µM | > 400 µM | 16 µM | 18.3 µM |  | Active | 
9 |  |  | Cn1c2nc3ccc(C#N)cc3c-2cc2cc(C(F)(F)F)ccc21 | > 32 µM | 14 µM | 6.7 µM | > 200 µM | > 32 µM | > 32 µM |  |  | 
10 |  |  | Cn1c2nc3ccc(C#N)cc3c-2cc2cc(F)ccc21 | 4 µM | 16.3 µM | 14.7 µM | > 600 µM | 11 µM | > 32 µM |  | Active | 
11 |  |  | Cn1c2nc3ccccc3c-2cc2cc(C#N)ccc21 | 4 µM | 17 µM | 15.3 µM | > 600 µM | 16 µM | 16.3 µM |  |  | 
12 |  |  | Cn1c2nc3ccccc3c-2cc2cc(Br)ccc21 | 1 µM | 6 µM | 4 µM | > 400 µM | > 32 µM | > 32 µM |  | Active | 
13 |  |  | Cn1c2nc3ccccc3c-2cc2c(C(F)(F)F)cccc21 | > 32 µM | > 32 µM | > 32 µM | > 400 µM | 16 µM | 16.3 µM |  |  | 
14 |  |  | Clc1cc(Cl)c2[nH]c3nc4ccccc4c-3cc2c1 | > 32 µM | > 32 µM | > 32 µM |  | > 32 µM |  |  | Active | > 1000 µM
15 |  |  | Cn1c2nc3ccccc3c-2cc2cc(Cl)ccc21 | 1.3 µM | 21 µM | 5 µM | > 500 µM | 16.5 µM | 12 µM |  | Active | 
16 |  |  | Cn1c2nc3ccccc3c-2cc2cc([N+](=O)[O-])ccc21 | 0.7 µM | 29 µM | > 32 µM | > 1000 µM | > 32 µM |  |  |  | 
17 |  |  | Cc1ccc2c(c1)cc1c3ccccc3nc-1n2C | 0.1 µM | 2.7 µM | 2.3 µM |  | 0.95 µM |  |  |  | 
18 |  |  | Cn1c2nc3ccccc3c-2cc2cc(F)ccc21 | 14.3 µM | 19.3 µM | 4.7 µM | > 500 µM | 15 µM | 6 µM |  | Active | 
19 |  | 37% | COc1ccc2cc3c4ccccc4nc-3n(C)c2c1 | 0.4 µM |  |  | 150 µM | 3.5 µM | 1 µM | No inhibition |  | 
20 |  |  | Fc1ccc2[nH]c3nc4ccccc4c-3cc2c1 | > 32 µM | > 32 µM | > 32 µM | > 1000 µM | > 32 µM | > 32 µM | No inhibition |  | 
21 |  |  | COc1ccc2c(c1)cc1c3cc(C#N)ccc3nc-1n2C | 1 µM | 28.3 µM | 17 µM | > 500 µM | > 32 µM | 1 µM | No inhibition |  | 
22 |  |  | CSc1ccc2c(c1)cc1c3ccccc3nc-1n2C | 0.8 µM | 4 µM | 3.7 µM | > 600 µM | 5 µM | 4 µM |  | Active | 
23 | Active |  | Cn1c2nc3ccccc3c-2cc2ccc(Cl)cc21 | 9.3 µM |  |  | > 700 µM | 15.5 µM | 17 µM |  |  | 
24 |  |  | COc1cccc2c1cc1c3ccccc3nc-1n2C | 1.3 µM | 17.7 µM | 12.3 µM | > 1000 µM | 5 µM | 4 µM | No inhibition |  | 
25 |  |  | Cn1c2nc3ccc(C#N)cc3c-2cc2ccccc21 | > 32 µM | > 32 µM | > 32 µM | > 1000 µM | > 32 µM |  |  | Active | 
26 |  |  | Cn1c2nc3ccc(C#N)cc3c-2cc2cc(Cl)ccc21 | > 32 µM | > 32 µM | > 32 µM |  | > 32 µM |  |  |  | 

Row | Compound | inhibition [6] | inhibition (Nucleic Acid [8]) | IC50 (Trypanosoma brucei) | IC50 (Plasmodium falciparum [1]) | IC50 (Plasmodium falciparum [2]) | IC50 (Nucleic Acid [3]) | IC50 (MRC5) | IC50 (Trypanosoma cruzi) | inhibition [4] | inhibition [5] | IC50 (Nucleic Acid [7])
27 | COc1ccc2[nH]c3nc4ccccc4c-3cc2c1 | Active |  | > 32 µM | > 32 µM | > 32 µM | > 1000 µM | > 32 µM |  |  |  | 
